Reference: ChEMBL document CHEMBL2390866, “Novel pyrimidoazepine analogs as serotonin 5-HT(2A) and 5-HT(2C) receptor ligands for the treatment of obesity” (Eur J Med Chem, 2013)

Tests used:
[1] = molecular target: 5-hydroxytryptamine receptor 7 (Homo sapiens, UniProt P34969); assay: Displacement of [3H]-LSD from human recombinant 5HT-7 receptor expressed in CHOK1 cell membranes after 120 mins; set-up: species or system CHO-K1
Outline: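 CHO-K1 membranes expressing human 5-HT7 incubated with 3 nM [3H]LSD for 120 min at 27 °C in 50 mM Tris-HCl pH 7.4, 10 mM MgSO4, 0.5 mM EDTA. Filtered on glass-fiber filters presoaked in 0.3% PEI. Methiothepin defined nonspecific binding.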

[2] = molecular target: 5-hydroxytryptamine receptor 6 (Homo sapiens, UniProt P50406); assay: Displacement of [3H]-LSD from human recombinant 5HT-6 receptor expressed in CHOK1 cell membranes after 60 mins; set-up: species or system CHO-K1
Outline: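 CHO-K1 membranes expressing human 5-HT6 incubated with 1 nM [3H]LSD for 60 min at 27 °C in 50 mM Tris-HCl pH 7.4 containing 4 mM CaCl2 and 0.1% ascorbic acid. Terminated by filtration on glass-fiber filters presoaked in 0.5% PEI. Methiothepin defined nonspecific binding.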

D(2) dopamine receptor = D(2) dopamine receptor (Homo sapiens, UniProt P14416); assay: Displacement of [3H]-methylspiperone from dopamine D2L receptor (unknown origin) after 60 mins
Outline: (§1)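 Receptor membranes incubated at 27 °C, 60 min for D2L and 30 min for D3, with [3H]methylspiperone (0.2 nM for D2L, 0.25 nM for D3) and test compound at a range of concentrations. Buffer was 50 mM Tris-HCl pH 7.4, 10 mM MgCl2, 1 mM EDTA, 120 mM NaCl. Nonspecific binding defined with haloperidol (D2) or GR103691 (D3). IC50 obtained by nonlinear regression.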

[3] = molecular target: T1, 5-hydroxytryptamine receptor 1A (Homo sapiens, UniProt P08908); assay: Displacement from [3H]8-OH-DPAT from human recombinant 5HT-1A receptor expressed in HEK293 cells after 120 mins; format: cell-based
T1 sequence (P08908 whole entry): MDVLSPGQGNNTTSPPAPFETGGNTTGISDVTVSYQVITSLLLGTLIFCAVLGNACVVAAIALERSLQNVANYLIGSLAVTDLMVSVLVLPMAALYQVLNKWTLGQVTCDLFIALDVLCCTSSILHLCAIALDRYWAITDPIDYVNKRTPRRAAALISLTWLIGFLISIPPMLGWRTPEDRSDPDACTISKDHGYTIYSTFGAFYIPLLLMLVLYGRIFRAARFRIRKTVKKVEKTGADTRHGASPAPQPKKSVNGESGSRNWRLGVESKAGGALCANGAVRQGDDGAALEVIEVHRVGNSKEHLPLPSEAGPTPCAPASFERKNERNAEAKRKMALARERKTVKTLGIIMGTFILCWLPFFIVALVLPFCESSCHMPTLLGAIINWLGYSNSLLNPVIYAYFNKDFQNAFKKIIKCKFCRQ
Outline: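 Membranes from HEK293-EBNA cells stably expressing recombinant human 5-HT1A. Incubated with 2 nM [3H]8-OH-DPAT and test compound at a range of concentrations in 50 mM Tris-HCl pH 7.4 with 5 mM MgSO4.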

[4] = molecular target: T2, 5-hydroxytryptamine receptor 2C (Homo sapiens, UniProt P28335); assay: Antagonist activity at serotonin-activated human recombinant 5HT-2C receptor expressed in HEK293 cells assessed as decrease in intracellular calcium level after 5 mins measured for 1 min by fluorescence assay; format: functional, cell-based; conditions: read-out: EC50 (the source's name)
T2 sequence (P28335 whole entry): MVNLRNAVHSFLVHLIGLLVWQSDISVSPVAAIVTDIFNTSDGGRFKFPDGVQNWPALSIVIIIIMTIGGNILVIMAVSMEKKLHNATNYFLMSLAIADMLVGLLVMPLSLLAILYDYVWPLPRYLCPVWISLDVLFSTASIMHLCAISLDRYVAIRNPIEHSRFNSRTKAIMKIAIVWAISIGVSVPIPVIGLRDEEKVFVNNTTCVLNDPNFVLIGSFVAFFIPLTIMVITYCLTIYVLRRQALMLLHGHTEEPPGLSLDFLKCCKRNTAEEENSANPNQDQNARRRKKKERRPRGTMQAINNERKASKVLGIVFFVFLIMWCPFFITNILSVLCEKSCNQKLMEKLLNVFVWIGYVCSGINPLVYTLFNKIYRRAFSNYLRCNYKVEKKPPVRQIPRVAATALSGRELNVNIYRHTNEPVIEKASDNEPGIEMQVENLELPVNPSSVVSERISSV
Outline: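 Intracellular calcium read on HEK293 cells stably expressing human receptor, seeded 10,000 cells/well and grown 24 h at 37 °C, 5% CO2. Cells were washed with HBSS/20 mM HEPES, then loaded 50 min with Fluo-4 NW dye in HBSS with 2.5 mM probenecid. Compound was added for 5 min at 37 °C, then serotonin; fluorescence followed 1 min. Run in duplicate or quadruplicate, repeated several times; IC50 by nonlinear regression.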

[5] = molecular target: T3, 5-hydroxytryptamine receptor 2A (Homo sapiens, UniProt P28223); assay: Displacement of [3H]-ketanserin from human recombinant 5HT-2A receptor expressed in CHOK1 cell membranes after 60 mins; set-up: species or system CHO-K1
Outline: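 Buffer was 50 mM Tris-HCl pH 7.4 with 5 mM CaCl2 and 0.1% ascorbic acid. Test compound added at a range of concentrations.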

D(3) dopamine receptor = D(3) dopamine receptor (Homo sapiens, UniProt P35462); assay: Displacement of [3H]-methylspiperone from dopamine D3 receptor (unknown origin) after 30 mins; outline: as §1
[6] = molecular target: T2, 5-hydroxytryptamine receptor 2C; assay: Displacement of [3H]-mesulergine from human recombinant 5HT-2C receptor expressed in CHOK1 cell membranes after 30 mins; set-up: species or system CHO-K1
Outline: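 Frozen CHO-K1 membranes expressing recombinant human 5-HT2C incubated with 1 nM [3H]mesulergine in 50 mM Tris-HCl pH 7.4 containing 0.1% ascorbic acid and pargyline. Mianserin defined nonspecific binding.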

Mus musculus [7] = assay: Antiobesity activity in C57BL/6 mouse assessed as inhibition of food intake at 50 mg/kg, ip measured after 2 to 12 hrs relative to vehicle-treated control; format: functional; conditions: C57BL/6, ip, route intraperitoneal
Outline: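 Male mice were acclimated 1 week at 23 ± 3 °C and 50 ± 20% humidity, then fasted 24 h. They were dosed once intraperitoneally with vehicle or compound: 50 mg/kg in C57BL/6, or 12.5, 25 or 50 mg/kg in B6.V-Lep^ob/J. Food intake was measured at 2, 6 and 12 h versus vehicle control.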

[8] = molecular target: T3, 5-hydroxytryptamine receptor 2A; assay: Antagonist activity at serotonin-activated human recombinant 5HT-2A receptor expressed in HEK293 cells assessed as decrease in intracellular calcium level after 5 mins measured for 1 min by fluorescence assay; format: functional, cell-based; conditions: read-out: EC50 (the source's name)
Outline: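 Cells were washed with HBSS/20 mM HEPES, then loaded 50 min with Fluo-4 NW dye in HBSS with 2.5 mM probenecid. Compound was added for 5 min at 37 °C, then serotonin; fluorescence followed 1 min. Run in duplicate or quadruplicate, repeated several times; IC50 by nonlinear regression.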

Mus musculus [9] = assay: Antiobesity activity in C57BL/6 mouse assessed as inhibition of body weight gain at 50 mg/kg, ip measured after 2 to 12 hrs relative to vehicle-treated control; format: functional; conditions: C57BL/6, ip, route intraperitoneal
[10] = Displacement of [3H]-YM-09151-2 from cloned dopamine D4.2 receptor (unknown origin) expressed in Sf9 cells after 60 mins; set-up: species or system Homo sapiens
Outline: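 Sf9 membranes with cloned D4.2 receptor incubated with 0.2 nM [3H]YM-09151-2 for 60 min at 27 °C in 50 mM Tris-HCl pH 7.4, 5 mM MgCl2, 5 mM EDTA, 5 mM KCl, 1.5 mM CaCl2. Clozapine defined nonspecific binding. Filtered on glass-fiber filters presoaked in 0.3% PEI.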

[11] = molecular target: T4, Alpha-1A adrenergic receptor (Homo sapiens, UniProt P35348); assay: Binding affinity to adrenergic alpha1A receptor (unknown origin)
T4 sequence (P35348 whole entry): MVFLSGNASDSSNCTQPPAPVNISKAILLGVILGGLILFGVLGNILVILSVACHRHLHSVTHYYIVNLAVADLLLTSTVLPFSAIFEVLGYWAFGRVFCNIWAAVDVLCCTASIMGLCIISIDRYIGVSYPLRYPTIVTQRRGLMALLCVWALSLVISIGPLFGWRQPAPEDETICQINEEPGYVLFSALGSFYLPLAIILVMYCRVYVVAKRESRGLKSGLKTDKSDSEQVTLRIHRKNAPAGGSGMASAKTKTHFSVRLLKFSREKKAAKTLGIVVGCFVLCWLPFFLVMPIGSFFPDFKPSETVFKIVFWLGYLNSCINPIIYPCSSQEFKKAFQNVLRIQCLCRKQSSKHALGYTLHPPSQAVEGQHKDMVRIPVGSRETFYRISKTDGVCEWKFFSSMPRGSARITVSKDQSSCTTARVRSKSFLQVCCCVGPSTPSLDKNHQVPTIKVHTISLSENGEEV

[12] = molecular target: T5, Alpha-2A adrenergic receptor (Homo sapiens, UniProt P08913); assay: Binding affinity to adrenergic alpha2A receptor (unknown origin)
T5 sequence (P08913 whole entry): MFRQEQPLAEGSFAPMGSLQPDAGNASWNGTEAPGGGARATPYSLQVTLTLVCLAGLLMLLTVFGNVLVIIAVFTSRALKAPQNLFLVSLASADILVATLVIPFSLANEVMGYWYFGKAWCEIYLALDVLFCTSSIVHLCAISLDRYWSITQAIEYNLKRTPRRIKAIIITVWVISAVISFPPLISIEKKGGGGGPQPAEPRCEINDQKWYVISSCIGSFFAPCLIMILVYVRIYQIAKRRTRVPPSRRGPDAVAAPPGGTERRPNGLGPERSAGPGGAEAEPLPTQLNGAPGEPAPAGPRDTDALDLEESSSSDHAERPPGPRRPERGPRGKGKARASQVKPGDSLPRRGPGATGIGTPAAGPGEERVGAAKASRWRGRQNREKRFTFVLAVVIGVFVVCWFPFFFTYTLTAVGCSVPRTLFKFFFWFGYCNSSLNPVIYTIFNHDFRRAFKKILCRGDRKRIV

Homo sapiens [13] = organism: Homo sapiens; assay: Selectivity ratio of IC50 for human recombinant 5HT-2B receptor to IC50 for human recombinant 5HT-2A receptor
[14] = molecular target: 5-hydroxytryptamine receptor 2B (Homo sapiens, UniProt P41595); assay: Displacement of […] from human recombinant 5HT-2B receptor
Homo sapiens [15] = organism: Homo sapiens; assay: Selectivity ratio of IC50 for human recombinant 5HT-2B receptor to IC50 for human recombinant 5HT-2C receptor
Mus musculus [16] = assay: Antiobesity activity in C57BL/6 mouse assessed as inhibition of food intake at 5.6 mg/kg, ip measured after 2 to 12 hrs relative to vehicle-treated control; format: functional; conditions: C57BL/6, ip, route intraperitoneal
Outline: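 Male C57BL/6 mice acclimated 1 week (23 ± 3 °C, 50 ± 20% humidity), fasted 24 h, then given intraperitoneal vehicle or drug. Food intake measured over intervals of 2, 6 and 12 h and compared with vehicle control.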

Sequence of D(2) dopamine receptor (P14416 whole entry): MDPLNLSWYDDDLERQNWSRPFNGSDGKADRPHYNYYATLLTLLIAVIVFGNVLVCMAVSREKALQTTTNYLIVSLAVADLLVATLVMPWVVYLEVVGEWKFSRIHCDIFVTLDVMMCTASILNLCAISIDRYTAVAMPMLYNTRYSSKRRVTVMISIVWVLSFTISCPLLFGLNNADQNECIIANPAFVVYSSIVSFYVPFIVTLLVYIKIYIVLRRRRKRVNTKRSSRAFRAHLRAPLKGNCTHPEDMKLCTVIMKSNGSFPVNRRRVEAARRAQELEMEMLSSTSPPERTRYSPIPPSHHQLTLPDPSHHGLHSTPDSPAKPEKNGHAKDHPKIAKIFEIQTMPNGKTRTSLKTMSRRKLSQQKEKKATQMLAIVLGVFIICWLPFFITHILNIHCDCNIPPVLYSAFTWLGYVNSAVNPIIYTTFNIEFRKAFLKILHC
Sequence of 5-hydroxytryptamine receptor 7 (P34969 whole entry): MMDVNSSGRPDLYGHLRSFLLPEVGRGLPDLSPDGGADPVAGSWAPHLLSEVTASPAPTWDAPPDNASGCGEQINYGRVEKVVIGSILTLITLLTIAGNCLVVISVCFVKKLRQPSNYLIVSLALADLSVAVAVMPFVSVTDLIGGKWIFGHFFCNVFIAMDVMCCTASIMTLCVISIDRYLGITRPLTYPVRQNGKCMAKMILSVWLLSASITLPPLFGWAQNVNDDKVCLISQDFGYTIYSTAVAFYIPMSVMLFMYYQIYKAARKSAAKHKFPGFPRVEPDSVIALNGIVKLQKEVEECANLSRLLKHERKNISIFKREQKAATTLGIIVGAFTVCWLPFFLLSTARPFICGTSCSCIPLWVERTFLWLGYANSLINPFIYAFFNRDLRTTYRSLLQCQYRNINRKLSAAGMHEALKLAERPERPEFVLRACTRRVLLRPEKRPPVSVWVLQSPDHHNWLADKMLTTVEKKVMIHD
T3 sequence (P28223 whole entry): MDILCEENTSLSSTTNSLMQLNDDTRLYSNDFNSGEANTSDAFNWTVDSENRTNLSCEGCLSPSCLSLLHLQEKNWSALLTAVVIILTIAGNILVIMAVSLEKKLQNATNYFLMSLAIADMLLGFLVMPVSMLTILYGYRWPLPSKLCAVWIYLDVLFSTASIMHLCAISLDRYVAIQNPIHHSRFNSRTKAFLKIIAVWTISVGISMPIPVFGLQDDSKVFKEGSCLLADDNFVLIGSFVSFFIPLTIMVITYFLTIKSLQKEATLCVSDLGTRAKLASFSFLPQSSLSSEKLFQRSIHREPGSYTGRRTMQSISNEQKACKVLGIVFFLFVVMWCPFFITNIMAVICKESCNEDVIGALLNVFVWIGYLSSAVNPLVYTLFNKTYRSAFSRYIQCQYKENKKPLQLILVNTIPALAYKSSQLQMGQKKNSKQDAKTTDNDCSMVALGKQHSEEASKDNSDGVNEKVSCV
Sequence of D(3) dopamine receptor (P35462 whole entry): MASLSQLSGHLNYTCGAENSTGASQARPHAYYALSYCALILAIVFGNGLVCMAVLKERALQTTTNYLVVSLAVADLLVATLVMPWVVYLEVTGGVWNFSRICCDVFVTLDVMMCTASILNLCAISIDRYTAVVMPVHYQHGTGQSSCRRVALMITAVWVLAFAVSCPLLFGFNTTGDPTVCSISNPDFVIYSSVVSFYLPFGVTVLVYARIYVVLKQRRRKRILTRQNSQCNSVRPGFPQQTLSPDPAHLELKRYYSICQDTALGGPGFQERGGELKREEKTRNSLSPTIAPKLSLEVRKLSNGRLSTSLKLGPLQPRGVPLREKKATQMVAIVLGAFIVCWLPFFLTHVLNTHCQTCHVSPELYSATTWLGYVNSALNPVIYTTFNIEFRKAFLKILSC
Sequence of 5-hydroxytryptamine receptor 6 (P50406 whole entry): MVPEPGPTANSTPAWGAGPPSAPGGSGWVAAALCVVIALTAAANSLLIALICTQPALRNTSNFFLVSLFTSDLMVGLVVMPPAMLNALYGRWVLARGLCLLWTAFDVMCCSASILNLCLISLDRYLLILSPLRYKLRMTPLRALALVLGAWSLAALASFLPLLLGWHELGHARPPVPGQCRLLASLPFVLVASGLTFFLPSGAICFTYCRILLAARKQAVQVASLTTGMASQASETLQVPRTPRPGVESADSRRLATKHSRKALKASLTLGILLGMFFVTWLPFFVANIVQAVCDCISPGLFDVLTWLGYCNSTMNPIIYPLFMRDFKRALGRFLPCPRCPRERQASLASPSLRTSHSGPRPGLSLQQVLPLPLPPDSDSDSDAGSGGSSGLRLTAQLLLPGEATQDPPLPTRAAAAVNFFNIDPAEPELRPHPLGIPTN
Sequence of 5-hydroxytryptamine receptor 2B (P41595 whole entry): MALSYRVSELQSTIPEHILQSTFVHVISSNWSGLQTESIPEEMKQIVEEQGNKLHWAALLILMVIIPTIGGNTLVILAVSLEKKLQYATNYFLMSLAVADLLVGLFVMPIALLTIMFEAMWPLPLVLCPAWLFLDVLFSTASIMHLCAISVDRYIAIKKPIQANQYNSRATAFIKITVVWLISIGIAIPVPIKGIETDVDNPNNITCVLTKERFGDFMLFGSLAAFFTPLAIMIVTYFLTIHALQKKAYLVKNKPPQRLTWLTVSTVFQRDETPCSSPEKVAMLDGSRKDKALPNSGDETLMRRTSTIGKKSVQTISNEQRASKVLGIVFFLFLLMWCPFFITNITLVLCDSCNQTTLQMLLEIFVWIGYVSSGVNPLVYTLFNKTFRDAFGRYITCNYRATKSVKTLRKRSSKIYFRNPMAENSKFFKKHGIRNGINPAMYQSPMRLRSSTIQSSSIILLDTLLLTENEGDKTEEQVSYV

| SMILES | IC50 [1] | IC50 [2] | IC50 (D(2) dopamine receptor) | IC50 [3] | IC50 [4] | IC50 [5] | IC50 (D(3) dopamine receptor) | IC50 [6] | inhibition in vivo at 50 mg/kg (Mus musculus [7]) | IC50 [8] | inhibition in vivo at 50 mg/kg (Mus musculus [9]) | IC50 [10] | IC50 [11] | IC50 [12] | Ratio IC50 (Homo sapiens [13]) | IC50 [14] | Ratio IC50 (Homo sapiens [15]) | inhibition in vivo at 5.6 mg/kg (Mus musculus [16]) |
| --- | --- | --- | --- | --- | --- | --- | --- | --- | --- | --- | --- | --- | --- | --- | --- | --- | --- | --- |
| COc1cccc(Nc2nc(Cc3ccccc3)nc3c2CCNCC3)c1 | 497 nM | 30.4 nM | 163 nM | 823 nM | 9.2 nM | 84.4 nM | 941 nM | 37.3 nM | 55.8% | 77.6 nM | 63.9% | 549 nM | – | – | – | – | – | – |
| Fc1cccc(Nc2nc(Cc3ccccc3)nc3c2CCNCC3)c1 | 1060 nM | 22.2 nM | 63.3 nM | 1250 nM | – | 4.92 nM | 674 nM | 13.3 nM | 69.4% | 27.9 nM | 68.9% | 735 nM | – | – | – | – | – | – |
| CN1CCN(c2nc3c(c(Nc4ccc(F)cc4)n2)CCNCC3)CC1 | – | – | – | – | 1500 nM | 215 nM | – | 337 nM | 11% | 153 nM | 5.61% | – | – | – | – | – | – | – |
| c1ccc(Cc2nc3c(c(Nc4ccccc4)n2)CCNCC3)cc1 | 1560 nM | 36.8 nM | 147 nM | 395 nM | – | 2.69 nM | 272 nM | 1.98 nM | 64.2% | – | 71.8% | 112 nM | 1390 nM | > 10000 nM | 33.1 | 89 nM | 44.9 | – |
| Clc1cccc(N2CCNCC2)c1 [CHLOROPHENYLPIPERAZINE] | – | – | – | – | – | – | – | – | – | – | – | – | – | – | – | – | – | 13.1% |
